Assay results as given in ChEMBL document CHEMBL1155348, “Synthesis and antiviral activity of beta-carboline derivatives bearing a substituted carbohydrazide at C-3 against poliovirus and herpes simplex virus (HSV-1)” (Eur J Med Chem, 2009).
Activity calls are given as the source filed them. The rule behind the calls is not given here.

Assays:
[1] = Selectivity index, ratio of CC50 for african green monkey Vero cells to EC50 in HSV1
Procedure, shortened: (§1)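 SI was derived from the SRB-based CC50 in Vero cells and the SRB-based EC50 against each virus.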

[2] = test system: Human alphaherpesvirus 1; experiment: Antiviral activity against HSV1 infected in african green monkey Vero cells by SRB assay; format: functional, organism-based; conditions: Human alphaherpesvirus 1, Vero
Procedure, shortened: (§2)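 Screening: Vero monolayers, infected or uninfected, were treated with a range of compound concentrations. Antiviral activity was read by sulforhodamine B (SRB) staining, and EC50 was taken as the concentration giving 50% efficacy.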

[3] = Cytotoxicity against african green monkey Vero cells after 72 hrs by SRB assay; format: cell-based; conditions: chlorocebus sabaeus
Procedure, shortened: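 Uninfected Vero cells were exposed to compound for 72 h and viability was measured by SRB assay. CC50 is the concentration giving 50% cytotoxicity.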

[4] = test system: Enterovirus C; experiment: Antiviral activity against Poliovirus infected in african green monkey Vero cells by SRB assay; format: functional, organism-based; procedure, shortened: as §2
[5] = Selectivity index, ratio of CC50 for african green monkey Vero cells to EC50 in Poliovirus; format: toxicity, cell-based; conditions: read-out: Ratio CC50/EC50; procedure, shortened: as §1
[6] = test system: Enterovirus C; experiment: Antiviral activity against Poliovirus infected in african green monkey Vero cells assessed as reduction of plaque formation at 3.3 uM treated 1 hr after viral infection measured after 48 to 72 hrs by virus yield inhibition assay; format: functional; design: scale not given: the % may be the effect or the level left
Procedure, shortened: (§3)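 PBS-washed Vero monolayers were infected for 1 h. Unadsorbed virus was removed, cells were washed, and compound was then added at various concentrations in DMEM with 0.5% carboxymethylcellulose. After 48 or 72 h at 37 °C, cells were fixed with 10% formaldehyde, stained with 0.5% crystal violet and plaques counted.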

[7] = test system: Enterovirus C; experiment: Antiviral activity against Poliovirus infected in 1 hr compound pretreated african green monkey Vero cells assessed as reduction of plaque formation at 3.3 uM measured after 48 to 72 hrs by virus yield inhibition assay; format: functional; design: scale not given: the % may be the effect or the level left
Procedure, shortened: (§4)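 Compound was dissolved in DMSO, diluted in serum-free DMEM and added to PBS-washed Vero monolayers for 1 h at 37 °C in 5% CO2. Unbound compound was removed and cells were washed and then infected for 1 h. Unadsorbed virus was removed, and cells were washed and overlaid with DMEM plus 0.5% carboxymethylcellulose. After 48 or 72 h, cells were fixed with formaldehyde, stained with crystal violet and plaques counted.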

[8] = test system: Enterovirus C; experiment: Antiviral activity against 1 hr compound pretreated Poliovirus infected in african green monkey Vero cells assessed as reduction of plaque formation at 0.825 uM after 48 to 72 hrs by virus yield inhibition assay; format: functional; design: scale not given: the % may be the effect or the level left
[9] = test system: Enterovirus C; experiment: Antiviral activity against Poliovirus infected in african green monkey Vero cells assessed as reduction of plaque formation at 3.3 uM treated during viral infection measured after 48 to 72 hrs by virus yield inhibition assay; format: functional; design: scale not given: the % may be the effect or the level left
Procedure, shortened: (§5)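 Compound was diluted from DMSO into serum-free DMEM and added together with virus to PBS-washed Vero monolayers for 1 h at 37 °C in 5% CO2. Unadsorbed virus was removed, and cells were washed with PBS and overlaid with DMEM plus 0.5% carboxymethylcellulose. After 48 or 72 h, cells were fixed with 10% formaldehyde, stained with 0.5% crystal violet and plaques counted.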

[10] = test system: Enterovirus C; experiment: Antiviral activity against Poliovirus infected in african green monkey Vero cells assessed as reduction of plaque formation at 6.6 uM treated during viral infection measured after 48 to 72 hrs by virus yield inhibition assay; format: functional; design: scale not given: the % may be the effect or the level left; procedure, shortened: as §5
[11] = test system: Enterovirus C; experiment: Antiviral activity against Poliovirus infected in 1 hr compound pretreated african green monkey Vero cells assessed as reduction of plaque formation at 1.65 uM measured after 48 to 72 hrs by virus yield inhibition assay; format: functional; design: scale not given: the % may be the effect or the level left; procedure, shortened: as §4
[12] = test system: Enterovirus C; experiment: Antiviral activity against Poliovirus infected in african green monkey Vero cells assessed as reduction of plaque formation at 0.825 uM treated during viral infection measured after 48 to 72 hrs by virus yield inhibition assay; format: functional; design: scale not given: the % may be the effect or the level left; procedure, shortened: as §5
[13] = test system: Enterovirus C; experiment: Antiviral activity against 1 hr compound pretreated Poliovirus infected in african green monkey Vero cells assessed as reduction of plaque formation at 3.3 uM after 48 to 72 hrs by virus yield inhibition assay; format: functional; design: scale not given: the % may be the effect or the level left
[14] = test system: Enterovirus C; experiment: Antiviral activity against 1 hr compound pretreated Poliovirus infected in african green monkey Vero cells assessed as reduction of plaque formation at 1.65 uM after 48 to 72 hrs by virus yield inhibition assay; format: functional; design: scale not given: the % may be the effect or the level left
[15] = test system: Enterovirus C; experiment: Antiviral activity against Poliovirus infected in 1 hr compound pretreated african green monkey Vero cells assessed as reduction of plaque formation at 6.6 uM measured after 48 to 72 hrs by virus yield inhibition assay; format: functional; design: scale not given: the % may be the effect or the level left; procedure, shortened: as §4
[16] = test system: Enterovirus C; experiment: Antiviral activity against Poliovirus infected in african green monkey Vero cells assessed as reduction of plaque formation at 1.65 uM treated 1 hr after viral infection measured after 48 to 72 hrs by virus yield inhibition assay; format: functional; design: scale not given: the % may be the effect or the level left; procedure, shortened: as §3
[17] = test system: Enterovirus C; experiment: Antiviral activity against 1 hr compound pretreated Poliovirus infected in african green monkey Vero cells assessed as reduction of plaque formation at 6.6 uM after 48 to 72 hrs by virus yield inhibition assay; format: functional; design: scale not given: the % may be the effect or the level left
[18] = test system: Enterovirus C; experiment: Antiviral activity against Poliovirus infected in african green monkey Vero cells assessed as reduction of plaque formation at 0.825 uM treated 1 hr after viral infection measured after 48 to 72 hrs by virus yield inhibition assay; format: functional; design: scale not given: the % may be the effect or the level left; procedure, shortened: as §3
[19] = test system: Enterovirus C; experiment: Antiviral activity against Poliovirus infected in african green monkey Vero cells assessed as reduction of plaque formation at 6.6 uM treated 1 hr after viral infection measured after 48 to 72 hrs by virus yield inhibition assay; format: functional; design: scale not given: the % may be the effect or the level left; procedure, shortened: as §3
[20] = test system: Enterovirus C; experiment: Antiviral activity against Poliovirus infected in african green monkey Vero cells assessed as reduction of plaque formation at 1.65 uM treated during viral infection measured after 48 to 72 hrs by virus yield inhibition assay; format: functional; design: scale not given: the % may be the effect or the level left; procedure, shortened: as §5
[21] = test system: Enterovirus C; experiment: Antiviral activity against Poliovirus infected in 1 hr compound pretreated african green monkey Vero cells assessed as reduction of plaque formation at 0.825 uM measured after 48 to 72 hrs by virus yield inhibition assay; format: functional; design: scale not given: the % may be the effect or the level left; procedure, shortened: as §4
[22] = test system: Human alphaherpesvirus 1; experiment: Antiviral activity against 1 hr compound pretreated HSV1 infected in african green monkey Vero cells assessed as inhibition of viral replication measured after 48 to 72 hrs; format: functional, organism-based
Procedure, shortened: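 HSV-1 was mixed with compound for 1 h before being added to Vero cells. The mixture infected the cells for 1 h at 37 °C in 5% CO2. The monolayer was washed with PBS and overlaid with DMEM containing carboxymethylcellulose. After 48 or 72 h at 37 °C, cells were fixed with 10% formaldehyde and stained with 0.5% crystal violet, and plaques were counted.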

SMILES	Ratio CC50/EC50 [1]	EC50 [2] [µM]	CC50 at 72 h [3] [µM]	EC50 [4] [µM]	further results
O=C(N/N=C/c1ccccc1Cl)c1cc2c([nH]c3ccccc32)c(-c2ccc(O)cc2)n1	0.7	41.2	29.8	> 100	–
COc1ccc(/C=N/NC(=O)c2cc3c([nH]c4ccccc43)c(-c3ccc(OC)cc3)n2)cc1	–	> 100	–	> 100	–
O=C(N/N=C/c1ccccc1)c1cc2c([nH]c3ccccc32)c(-c2ccc(O)cc2)n1	–	> 100	1240	1.03	selectivity ratio [5]: 1200
COc1ccc(/C=N/NC(=O)c2cc3c([nH]c4ccccc43)c(-c3cccc([N+](=O)[O-])c3)n2)cc1	–	> 100	–	> 100	–
COc1ccc(/C=N/NC(=O)c2cc3c([nH]c4ccccc43)c(-c3ccc([N+](=O)[O-])cc3)n2)cc1	–	> 100	–	> 100	–
COc1ccc(/C=N/NC(=O)c2cc3c([nH]c4ccccc43)c(-c3ccc(O)cc3)n2)cc1	35	22.9	803	> 100	–
O=C(N/N=C/c1ccccc1)c1cc2c([nH]c3ccccc32)c(-c2ccccc2)n1	–	> 100	777	1.95	selectivity ratio [5]: 398
CN(C)c1ccc(/C=N/NC(=O)c2cc3c([nH]c4ccccc43)c(-c3cccc([N+](=O)[O-])c3)n2)cc1	14.3	73.2	1050	> 100	–
O=C(N/N=C/c1ccccc1)c1cc2c([nH]c3ccccc32)c(-c2ccc([N+](=O)[O-])cc2)n1	–	> 100	–	> 100	–
O=C(N/N=C/c1ccccc1Cl)c1cc2c([nH]c3ccccc32)c(-c2ccccc2)n1	–	> 100	–	> 100	–
CN(C)c1ccc(/C=N/NC(=O)c2cc3c([nH]c4ccccc43)c(-c3ccc([N+](=O)[O-])cc3)n2)cc1	–	> 100	–	> 100	–
COc1ccc(-c2nc(C(=O)N/N=C/c3ccc([N+](=O)[O-])cc3)cc3c2[nH]c2ccccc23)cc1	–	> 100	–	> 100	–
COc1ccc(-c2nc(C(=O)N/N=C/c3ccccc3)cc3c2[nH]c2ccccc23)cc1	–	> 100	–	> 100	–
O=C(N/N=C/c1ccc([N+](=O)[O-])cc1)c1cc2c([nH]c3ccccc32)c(-c2ccc(O)cc2)n1	2.3	86.5	200	> 100	–
CN(C)c1ccc(/C=N/NC(=O)c2cc3c([nH]c4ccccc43)c(-c3ccccc3)n2)cc1	629.5	1.85	1160	0.87	selectivity ratio [5]: 1340
CN(C)c1ccc(/C=N/NC(=O)c2cc3c([nH]c4ccccc43)c(-c3ccc(O)cc3)n2)cc1	–	> 100	900	2.67	Activity [6]: 66.3%; Activity [7]: 0%; Activity [8]: 0%; Activity [9]: 0%; Activity [10]: 0%; Activity [11]: 0%; selectivity ratio [5]: 337; Activity [12]: 0%; Activity [13]: 0%; Activity [14]: 0%; Activity [15]: 0%; Activity [16]: 32%; Activity [17]: 0%; Activity [18]: 0%; Activity [19]: 88.3%; Activity [20]: 0%; Activity [21]: 0%
COc1ccc(-c2nc(C(=O)N/N=C/c3ccc(N(C)C)cc3)cc3c2[nH]c2ccccc23)cc1	–	> 100	–	> 100	–
O=C(N/N=C/c1ccc([N+](=O)[O-])cc1)c1cc2c([nH]c3ccccc32)c(-c2ccccc2)n1	–	> 100	–	> 100	–
COc1ccc(/C=N/NC(=O)c2cc3c([nH]c4ccccc43)c(-c3ccccc3)n2)cc1	2446.8	0.47	1150	0.87	selectivity ratio [5]: 1320; Activity [22]: inactive
